Reference: ChEMBL document CHEMBL1156793, “Identification, synthesis, and pharmacological evaluation of tetrahydroindazole based ligands as novel antituberculosis agents” (J Med Chem, 2010)
In brackets after ≈: the same amount, converted by molar mass.

How the values were obtained:
[1] = tested on: Mycobacterium tuberculosis; experiment: Antimycobacterial activity against Mycobacterium tuberculosis H37Rv after 16 to 24 hrs by microplate alamar blue assay; format: functional
Outline: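 M. tuberculosis H37Rv (ATCC 27294), 1 × 10^5 cfu/mL inoculum, in 7H12 medium with two-fold compound dilutions at 128 to 0.5 μM final (12.8 mM DMSO stocks). Incubated aerobically at 37 °C for 7 days, then Tween 80 plus Alamar blue added for 16-24 h. Fluorescence read at ex 530/em 590 nm. MIC = lowest concentration giving ≥90% reduction versus bacteria-only controls; average of two measurements.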

Vero = experiment: Cytotoxicity against african green monkey Vero cells after 72 hrs; format: cell-based; details: Chlorocebus sabaeus
Outline: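 Vero cells (CCL-81), 5 × 10^5 log-phase cells per well, exposed to geometric 3-fold dilutions in MEM with 10% FBS, 25 mM HEPES, 0.2% NaHCO3, 2 mM glutamine. DMSO ≤1% v/v final. Tested in duplicate at 37 °C, 5% CO2. Viability read after 72 h by CellTiter 96 aqueous (MTS) absorbance at 490 nm. IC50 from curve fitting.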

[2] = Selectivity index, ratio of IC50 for african green monkey Vero cells to MIC for Mycobacterium tuberculosis H37Rv ATCC 27294; format: functional
Outline: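 The ratio takes the Vero (CCL-81) IC50 as numerator. Cells were exposed to geometric 3-fold dilutions (12.8 mM DMSO stocks, final DMSO ≤1% v/v) in MEM with 10% FBS, 25 mM HEPES and 2 mM glutamine, in duplicate. Culture was 72 h at 37 °C, 5% CO2. Viability was read by CellTiter 96 aqueous absorbance at 490 nm, and IC50 came from curve fitting. The denominator is the H37Rv MABA MIC.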

[3] = Metabolic stability in mouse liver microsomes assessed as half life; format: ADME, Microsome
Outline: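 Mixture prewarmed 5 min, then started with 1.0 mM NADPH. Quenched with acetonitrile plus internal standard at 0, 5, 10, 15, 20 and 30 min. Parent measured by LC-MS-MS. No-NADPH controls.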

[4] = Metabolic stability in mouse liver microsomes assessed as intrinsic clearance; format: ADME, Microsome
Outline: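 Intrinsic clearance scaled up from the in vitro half-life in mouse liver microsomes. Microsomes at 0.5 mg/mL, compound at 1 μM, 1.0 mM NADPH, pH 7.4 phosphate buffer, 37 °C, in triplicate. Parent depletion followed over 30 min by LC-MS-MS.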

[5] = Metabolic stability in mouse liver microsomes assessed as hepatic clearance; format: ADME, Microsome
Outline: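 Hepatic plasma clearance predicted from microsomal intrinsic clearance with the nonrestricted well-stirred liver model. Assumes protein binding is similar in blood and microsomes. Microsomal depletion run at 1 μM compound, 0.5 mg/mL mouse microsomes, 1.0 mM NADPH, 37 °C, in triplicate, measured by LC-MS-MS.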

[6] = Cmax in BALB/c mouse at 50 mg/kg, po; format: ADME, organism-based; parameters: dose 50 mg/kg, route oral; details: in vivo
Outline: (§1)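 Female BALB/c mice (20-22 g), groups of 12, single oral 50 mg/kg dose formulated in 5% NMP/95% PEG400. Retro-orbital blood sampled at 0, 0.5, 1, 2, 4, 8 and 24 h postdose. Plasma obtained by centrifugation, precipitated with three volumes acetonitrile containing internal standard. Parent quantified by LC-MS-MS. AUC over 0–24 h.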

[7] = Tmax in BALB/c mouse at 50 mg/kg, po; format: ADME, organism-based; parameters: dose 50 mg/kg, route oral; details: in vivo; outline: as §1
[8] = AUC in BALB/c mouse at 50 mg/kg, po; format: ADME, organism-based; parameters: dose 50 mg/kg, route oral; details: plasma; outline: as §1

Row | SMILES | MIC [1] | also measured
1 | COC(=O)c1ccc(C(=O)NC2CCCc3c2cnn3-c2ccc(C(C)(C)C)cc2)nc1 (stereo not given) | 7.3 µM (≈ 3.16 µg/mL) | –
2 | CC(C)(C)c1ccc(-n2ncc3c2CCCC3NC(=O)c2ncccc2O)cc1 (stereo not given) | 26.9 µM (≈ 10.5 µg/mL) | –
3 | Cc1nonc1C(=O)NC1CCCc2c1cnn2-c1ccc(N)cc1 (stereo not given) | > 128 µM | –
4 | CSCCC(=O)NC1CCCc2c1cnn2-c1ccc(OC(F)(F)F)cc1 (stereo not given) | 88.3 µM (≈ 35.3 µg/mL) | –
5 | Cc1nonc1C(=O)NC1CCCc2c1cnn2-c1cccc(C(F)(F)F)c1 (stereo not given) | 15.4 µM (≈ 6.03 µg/mL) | –
6 | Cc1nonc1C(=O)Nc1ccc(-n2ncc3c2CCCC3NC(=O)c2nonc2C)cc1 (stereo not given) | 44.9 µM (≈ 20.1 µg/mL) | –
7 | CC(C)(C)c1ccc(-n2ncc3c2CCCC3NC(=O)c2ccc3c(c2)no[n+]3[O-])cc1 (stereo not given) | 1 µM (≈ 0.431 µg/mL) | IC50 (Vero): 29 µM; Ratio IC50 [2]: 29
8 | Cc1cc(C)cc(-n2ncc3c2CCCC3NC(=O)c2nonc2C)c1 (stereo not given) | > 128 µM | –
9 | CC(C)(C)c1ccc(-n2ncc3c(NC(=O)c4ccc5c(c4)no[n+]5[O-])cccc32)cc1 | 0.4 µM (≈ 0.171 µg/mL) | IC50 (Vero): 1.8 µM; Ratio IC50 [2]: 4.5
10 | Cc1nonc1C(=O)NC1CCCc2c1cnn2-c1ccc(C(F)(F)F)cc1 (stereo not given) | 1.9 µM (≈ 0.744 µg/mL) | IC50 (Vero): > 128 µM; Ratio IC50 [2]: >67.4
11 | Cc1nonc1C(=O)NC1CCCc2c1cnn2-c1ccccc1C(F)(F)F (stereo not given) | > 128 µM | –
12 | Cc1nonc1C(=O)NC1CCCc2c1cnn2-c1ccc(C(C)(C)C)cc1 (stereo not given) | 1.7 µM (≈ 0.645 µg/mL) | IC50 (Vero): > 128 µM; Ratio IC50 [2]: >75.3; half-life [3]: 27 min; CLint scaled [4]: 200 mL/min/kg; CLhep predicted [5]: 34 mL/min/kg; Cmax [6]: 1.5 µM; Tmax [7]: 30 min; AUC [8]: 3.6 µM·h
13 | Cc1nonc1C(=O)NC1CCCc2c1cnn2-c1ccc(NC(=O)C(C)(C)C)cc1 (stereo not given) | 110 µM (≈ 46.5 µg/mL) | –
14 | Cc1cc(C)cc(-n2ncc3c(NC(=O)c4ccc5c(c4)no[n+]5[O-])cccc32)c1 | 0.7 µM (≈ 0.28 µg/mL) | IC50 (Vero): 16.1 µM; Ratio IC50 [2]: 23
15 | Cc1nonc1CNC1CCCc2c1cnn2-c1ccc(C(C)(C)C)cc1 (stereo not given) | 38.6 µM (≈ 14.1 µg/mL) | –
16 | CO[C@H]1/C=C/O[C@@]2(C)Oc3c(C)c(O)c4c(O)c(c(/C=N/N5CCN(C)CC5)c(O)c4c3C2=O)NC(=O)/C(C)=C\C=C\[C@H](C)[C@H](O)[C@@H](C)[C@@H](O)[C@@H](C)[C@H](OC(C)=O)[C@@H]1C [RIFAMPIN] | 0.06 µM (≈ 0.0494 µg/mL) | Ratio IC50 [2]: 2033
17 | COc1ccc(-n2ncc3c2CCCC3NC(=O)c2nonc2C)cc1 (stereo not given) | > 128 µM | –
18 | Cc1nonc1C(=O)NC1CCCc2c1cnn2-c1ccc(NC(=O)C(F)(F)F)cc1 (stereo not given) | 128 µM (≈ 55.4 µg/mL) | –

Row | SMILES | MIC [1] | also measured
19 | Cc1cc(C)cc(-n2ncc3c(NC(=O)c4nonc4C)cccc32)c1 | 117 µM (≈ 40.6 µg/mL) | –
20 | Cc1cc(C)cc(-n2ncc3c2CCCC3NC(=O)c2ccc3nonc3c2)c1 (stereo not given) | > 128 µM | –
21 | Cc1nonc1C(=O)Nc1cccc2c1cnn2-c1ccc(C(C)(C)C)cc1 | > 128 µM | –
22 | Cc1nonc1C(=O)NC1CCCc2c1cnn2-c1ccc(Br)cc1 (stereo not given) | 64.6 µM (≈ 26 µg/mL) | –
23 | CSCC[C@H](N)C(=O)NC1CCCc2c1cnn2-c1ccc(C(C)(C)C)cc1 (stereo not given in full) | 4.8 µM (≈ 1.92 µg/mL) | –
24 | CC(C)(C)c1ccc(-n2ncc3c2CCCC3NC(=O)c2ccno2)cc1 (stereo not given) | 124 µM (≈ 45.2 µg/mL) | –
25 | Cc1nonc1C(=O)NC1CCCc2c1cnn2-c1ccc(C(F)(F)F)cn1 (stereo not given) | > 128 µM | –
26 | Cc1nonc1C(=O)NC1CCCc2c1cnn2-c1ccc(OC(F)(F)F)cc1 (stereo not given) | 1.9 µM (≈ 0.774 µg/mL) | IC50 (Vero): > 128 µM; Ratio IC50 [2]: >67.4; half-life [3]: 102 min; CLint scaled [4]: 54 mL/min/kg; CLhep predicted [5]: 23 mL/min/kg; Cmax [6]: 9.5 µM; Tmax [7]: 30 min; AUC [8]: 53.5 µM·h
27 | Cc1nc2cc(C(=O)NC3CCCc4c3cnn4-c3ccc(OC(F)(F)F)cc3)ccc2s1 (stereo not given) | > 128 µM | –
28 | Cc1cc(C)cc(-n2ncc3c2CCCC3NC(=O)c2ccc3c(c2)no[n+]3[O-])c1 (stereo not given) | 1.9 µM (≈ 0.767 µg/mL) | –
29 | CC(C)(C)c1ccc(-n2ncc3c2CCCC3NC(=O)c2ccc3nonc3c2)cc1 (stereo not given) | > 128 µM | –
30 | CC(C)(C)c1ccc(-n2ncc3c2CCCC3NC(=O)c2cnccn2)cc1 (stereo not given) | 57.7 µM (≈ 21.7 µg/mL) | –
31 | Cc1nonc1C(=O)NC1CCCc2c1cnn2-c1ccc([N+](=O)[O-])cc1 (stereo not given) | > 128 µM | –
32 | Cc1nonc1C(=O)NC1CCCc2c1cnn2-c1ccc(NC(C)C)cc1 (stereo not given) | > 128 µM | –
33 | Cc1nonc1C(=O)NC1CCCc2c1cnn2-c1ccc(F)cc1 (stereo not given) | 30.7 µM (≈ 10.5 µg/mL) | –
34 | Cc1nonc1C(=O)NC1CCCc2c1nnn2-c1ccc(C(C)(C)C)cc1 (stereo not given) | 7.7 µM (≈ 2.93 µg/mL) | –
35 | Cc1nocc1C(=O)NC1CCCc2c1cnn2-c1ccc(OC(F)(F)F)cc1 (stereo not given) | 48.9 µM (≈ 19.9 µg/mL) | –
